SUMO1 PPI mod = modulators of SUMO1 protein-protein interactions, primary screen, biochemical, uHTS; SUMO1 binding to a labelled peptide, TR-FRET, 1 h; inhibition, % at 20 µM; 360,000 tested, 0.33% active; in the data active means inhibition above about 37%
DNMT1 block = human DNMT1 methyltransferase inhibitors, primary screen, biochemical, molecular beacon, fluorescence, HinP1I cleavage, uHTS | 360,000 tested, 0.83% active | inhibition (reported as % activation of signal), % at 10 µM; in the data active means inhibition above about 50%
Target sequence (P26358 504-1616 limits assumed): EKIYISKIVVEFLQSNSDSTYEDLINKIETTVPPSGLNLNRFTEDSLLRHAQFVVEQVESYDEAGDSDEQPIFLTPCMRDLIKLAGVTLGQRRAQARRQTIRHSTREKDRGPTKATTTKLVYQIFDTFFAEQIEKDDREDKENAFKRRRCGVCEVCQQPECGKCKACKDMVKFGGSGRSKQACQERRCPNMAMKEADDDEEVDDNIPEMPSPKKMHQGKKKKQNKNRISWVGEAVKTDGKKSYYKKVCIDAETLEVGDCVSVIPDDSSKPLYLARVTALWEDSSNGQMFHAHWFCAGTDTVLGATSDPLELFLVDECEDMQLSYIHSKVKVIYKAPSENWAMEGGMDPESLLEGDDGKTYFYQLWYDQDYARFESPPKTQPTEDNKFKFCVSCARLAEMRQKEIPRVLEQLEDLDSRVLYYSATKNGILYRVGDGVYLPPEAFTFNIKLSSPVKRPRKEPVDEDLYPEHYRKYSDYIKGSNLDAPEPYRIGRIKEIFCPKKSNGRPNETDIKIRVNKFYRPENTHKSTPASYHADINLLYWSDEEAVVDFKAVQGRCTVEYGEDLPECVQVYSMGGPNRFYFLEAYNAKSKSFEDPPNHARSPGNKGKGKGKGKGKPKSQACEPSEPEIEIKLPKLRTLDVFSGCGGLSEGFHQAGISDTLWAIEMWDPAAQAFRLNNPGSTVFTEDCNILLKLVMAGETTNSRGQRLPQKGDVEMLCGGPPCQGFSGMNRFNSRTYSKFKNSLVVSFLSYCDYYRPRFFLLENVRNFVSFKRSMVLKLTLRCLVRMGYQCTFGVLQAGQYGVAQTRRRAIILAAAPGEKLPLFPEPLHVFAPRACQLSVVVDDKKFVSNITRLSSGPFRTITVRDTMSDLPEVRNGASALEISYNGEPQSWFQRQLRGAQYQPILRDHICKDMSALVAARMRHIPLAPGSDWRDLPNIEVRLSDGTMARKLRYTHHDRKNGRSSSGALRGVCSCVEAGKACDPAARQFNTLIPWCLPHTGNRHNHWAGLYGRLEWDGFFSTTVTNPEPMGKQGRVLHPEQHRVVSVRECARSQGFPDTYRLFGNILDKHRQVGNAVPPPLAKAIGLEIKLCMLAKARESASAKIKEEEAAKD
Scp1 inh = Scp-1 phosphatase inhibitors, primary screen, biochemical, colorimetric, uHTS; AID 493091, 2011; inhibition, % at 20 µM; 340,000 tested, 0.88% active; Carboxy-terminal domain RNA polymerase II polypeptide A small phosphatase 1 (Homo …; Recombinant Scp1, phosphopeptide, malachite green phosphate absorbance;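 active means inhibition above about 50% at 20 µM, limit read from the data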;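 further: plate controls were DMSO wells with enzyme for no effect and wells lacking enzyme for full effect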
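Test system: SCP-1 catalytic domain; Buffer or medium: Acidic Tris acetate buffer with magnesium and detergent; Also added: Phosphorylated 17-residue peptide substrate; Compound: single 20 µM dose, 1% DMSO; Schedule: enzyme reaction 45 min at room temperature, colour 5 min, stabilisation 30 min; Signal: Phosphate-binding colour reagent, absorbance read at 630 nm.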
LMPTP inh = LMPTP phosphatase inhibitors, primary screen, biochemical, fluorescence intensity, uHTS. Low molecular weight phosphotyrosine protein phosphatase (Homo sapiens), P24666. recombinant LMPTP-A, OMFP fluorogenic substrate. inhibition, % at 20 µM. 360,000 tested, 0.22% active. AID 651560, 2012;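 active means compounds that cut the enzyme signal by at least half of the control window in the single-dose screen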;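 further: plate controls were DMSO wells with enzyme plus substrate for no effect and substrate without enzyme for full effect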
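Test system: LMPTP-A, protein tyrosine phosphatase of low molecular weight; Input: 0.625 nM enzyme; Incubation: 50 min dark incubation at room temperature; Signal: endpoint fluorescence intensity from OMFP dephosphorylation; Read-out basis: % inhibition versus control wells.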
STEP block = STEP phosphatase inhibitors, primary screen, biochemical, fluorescence intensity, uHTS; Tyrosine-protein phosphatase non-receptor type 5 (Homo sapiens), P54829; recombinant STEP, OMFP fluorogenic substrate; inhibition, % at 20 µM; 360,000 tested, 0.25% active;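 active means inhibition at 20 µM, scaled per plate between control wells, above about 37%, limit read from the data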;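 further: 0% = DMSO with enzyme and substrate and 100% = substrate only without enzyme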
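Measure: Control-normalized % inhibition with plate pattern correction | Test system: STEP phosphatase, cell-free reaction | Medium: pH 6.0 Bis-Tris with DTT and Tween 20 | Technique: Fluorescence, 480/540 nm | Times: Reaction 20 min, ambient temperature | Doses: Single compound dose of 20 µM, 1% DMSO final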
An asterisk follows results filed as active. Hits are enriched below; roughly 1.7% of the tested compounds scored in any of these assays.

CN(C)c1ccc(CNc2ccccn2)cc1 was read as SUMO1 PPI mod -2, DNMT1 block 2, Scp1 inh -5, LMPTP inh -1 and STEP block -1.
Screening Cc1c(C(=O)NCc2cccs2)sc(=O)n1Cc1ccc(S(=O)(=O)N(C)C)cc1 returned SUMO1 PPI mod -2, DNMT1 block 1, LMPTP inh -1 and STEP block -1.
For CN(C)CCCn1c2c3ccccc3ccc2c2oc(=O)c3ccccc3c21 the results were SUMO1 PPI mod -142, DNMT1 block 77*, Scp1 inh 10, LMPTP inh 2 and STEP block 4.
Screening COCCN(C(=O)c1ccc(N2C(=O)c3ccccc3C2=O)cc1)c1c(N)n(CC(C)C)c(=O)[nH]c1=O returned SUMO1 PPI mod -21, DNMT1 block -2, Scp1 inh -2, LMPTP inh 0 and STEP block 1.
For O=C(N/N=C/c1cc(Br)ccc1O)c1ccncc1 the results were SUMO1 PPI mod -4, DNMT1 block 0, Scp1 inh -17, LMPTP inh 0 and STEP block -3.
`CCc1c(C)nc(N2CCN(c3ccc(Cl)cc3)CC2)[nH]c1=O` gave SUMO1 PPI mod 1, DNMT1 block 5, Scp1 inh -7, LMPTP inh -1 and STEP block -2.
For O=C(Nc1ccc2oc(-c3cccnc3)nc2c1)c1ccc(Br)o1 the results were SUMO1 PPI mod 38*, DNMT1 block -11, Scp1 inh 37, LMPTP inh -3 and STEP block 4.
For Oc1cc2c(cc1O)C1c3ccc(O)c(O)c3OCC1(O)C2 (centres undefined) the results were SUMO1 PPI mod 10, DNMT1 block 10, Scp1 inh 61*, LMPTP inh 3 and STEP block 4.
`COC(=O)c1cc(C(=O)OC)n(Cc2ccc(Cl)cc2Cl)n1` gave SUMO1 PPI mod 4, DNMT1 block 5, Scp1 inh -6, LMPTP inh 0 and STEP block 1.
`COc1ccc(OC2CCN(C(=O)Nc3ccc(C)cc3)CC2)cc1` gave SUMO1 PPI mod -1, DNMT1 block 10, Scp1 inh -18, LMPTP inh 3 and STEP block -1.
`Cc1cc(C)n2nc3nc(N4CCCCC4)nc(-c4ccco4)c3c2n1` gave SUMO1 PPI mod 11, DNMT1 block 54*, Scp1 inh 43, LMPTP inh 32 and STEP block 4.
COC(=O)C(C)NC(=O)C12CC3CC(C1)CC(c1ccc(C)cc1)(C3)C2 (centres undefined) was read as SUMO1 PPI mod 1, DNMT1 block -2, Scp1 inh -7, LMPTP inh 1 and STEP block 0.
For S=c1[nH]c2ccccc2n2c(=S)[nH]nc12 the results were SUMO1 PPI mod -7, DNMT1 block 1, Scp1 inh 3, LMPTP inh -20 and STEP block 0.
`COc1ccc(Cc2c(-c3cccc(Cl)c3)nc3ccc(C)cn23)c(C)c1` gave SUMO1 PPI mod -4, DNMT1 block -1, LMPTP inh 3 and STEP block -2.
Screening Nc1ncnc2oc(-c3ccco3)c(-c3ccco3)c12 returned SUMO1 PPI mod 31, DNMT1 block 93*, Scp1 inh 66*, LMPTP inh 61* and STEP block 30.
Screening Cc1nnc2c(NCC(C)c3ccccc3)nc3ccccc3n12 (centres undefined) returned SUMO1 PPI mod 48*, DNMT1 block 3, Scp1 inh -4, LMPTP inh 1 and STEP block 2.
`O=C(O)C1CCCN1c1nc(-c2ccc(Cl)c(Cl)c2)cc(C(F)(F)F)n1` (centres undefined) gave SUMO1 PPI mod 7, DNMT1 block -1, Scp1 inh -13, LMPTP inh 1 and STEP block -1.
For Cc1ccc(CN2C(=O)CCC2C(=O)NCc2ccc(F)cc2)cc1 (centres undefined) the results were SUMO1 PPI mod -3, DNMT1 block 0, Scp1 inh -18, LMPTP inh -2 and STEP block 1.
Cn1c(SCC(=O)Nc2cccnc2Cl)nc2ccccc21 was read as SUMO1 PPI mod 6, DNMT1 block 0, Scp1 inh 8, LMPTP inh -1 and STEP block -3.
